An excerpt weighted towards active compounds, which were near 3% of everything screened.
BB579 growth dn = growth inhibitors of yeast BB579 in restrictive medium, primary screen, yeast lifespan-shortening project, S. cerevisiae; OD615, 48 h; inhibition, % at 10 µM; hit rate 0.51% among 140,000; AID 804, 2007;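 active = inhibition above a set limit, 3 SD over the mean compound inhibition, cut at about 44% in these data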
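Test system: Saccharomyces cerevisiae DeaD strain BB579, replicative lifespan model yeast | Buffer or medium: Restrictive CSMM-D medium | Doses: One dose, 10 µM compound with 0.25% DMSO | Incubation: 48 h exposure, 30 °C | Detection: Culture absorbance at 615 nm | Control set: Amphotericin B at 10 µg/mL as positive control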
sEH act = soluble epoxide hydrolase activators, primary screen, biochemical, human sEH; Bifunctional epoxide hydrolase 2 (Homo sapiens), P34913; purified human sEH enzymatic activity, activator screen; activation, % at 2 µM; hit rate 0.04% among 91,000; AID 717, 2007; in the data active = activation above about 37%
Target sequence (P34913 whole entry, looked up): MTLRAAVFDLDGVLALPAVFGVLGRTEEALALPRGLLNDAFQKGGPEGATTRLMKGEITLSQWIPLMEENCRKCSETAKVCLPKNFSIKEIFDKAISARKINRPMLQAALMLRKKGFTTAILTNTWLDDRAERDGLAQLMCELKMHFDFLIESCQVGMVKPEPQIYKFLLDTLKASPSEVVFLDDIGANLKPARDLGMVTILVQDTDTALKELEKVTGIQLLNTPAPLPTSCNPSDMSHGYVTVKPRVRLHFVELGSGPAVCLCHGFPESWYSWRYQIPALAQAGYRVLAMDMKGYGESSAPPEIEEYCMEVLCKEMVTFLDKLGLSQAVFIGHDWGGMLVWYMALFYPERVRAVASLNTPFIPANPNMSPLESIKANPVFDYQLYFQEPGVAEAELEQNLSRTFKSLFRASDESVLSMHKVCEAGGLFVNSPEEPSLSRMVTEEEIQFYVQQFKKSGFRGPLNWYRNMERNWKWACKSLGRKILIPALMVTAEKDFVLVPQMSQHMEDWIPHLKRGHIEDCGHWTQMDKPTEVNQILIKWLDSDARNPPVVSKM
Yeast lifespan up = compounds extending yeast replicative lifespan, primary screen, S. cerevisiae, OD615 | S. cerevisiae growth with nicotinamide; deaD strain in restrictive glucose medium | hit rate 0.68% among 130,000 | inhibition of the nicotinamide effect, % at 10 µM;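 active = inhibition above a set limit, placed 3 SD over the median of all compounds, cut at about 26% in these data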;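 note: 0% = nicotinamide-treated wells and 100% = cells grown without nicotinamide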
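assay system = DeaD-strain S. cerevisiae | measured by = absorbance at 615 nm | probe or stimulus = nicotinamide 1.5 mM | buffer or medium = CSMM-D glucose medium, restrictive | times = 48 h at 30 °C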
Measles CPE = compounds protecting cells from measles virus cytopathic effect, primary screen, measles RdRp inhibitor project, single point, MLSMR library, absorbance; hit rate 1.5% among 140,000; protection (pct of control), % at 4 µM; Measles virus-infected cells, CPE protection; in the data active = protection mostly above about 24%, no sharp cut-off; inactive = mostly below about 26%
sdo1 growth = growth rescue of sdo1-depleted yeast, primary screen, S. cerevisiae, bone marrow failure model; S. cerevisiae sdo1-depleted JHY4D growth rescue, OD600 30 h; hits give high values; pdr5 snq2 efflux-pump mutant strain; z-score at 10 µM; hit rate 0.21% among 140,000;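 active = z-score above 3 at both the 24 hr and the 30 hr optical density reads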;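 note: z-score against mean and SD of all compound wells on the same plate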
sEH inhibitor = soluble epoxide hydrolase inhibitors, primary screen, biochemical, human sEH; Bifunctional epoxide hydrolase 2 (Homo sapiens), P34913; recombinant human sEH enzymatic activity assay; inhibition, % at 2 µM; hit rate 0.34% among 91,000; in the data active = inhibition above about 80%
Active calls of the source: *.

Results for CC(C)(C)c1ccc(C2CC2C(=O)N/N=C\c2cc3ccccc3nc2Cl)cc1 (stereo not drawn) ?
BB579 growth dn: -17.6; sEH act: 0.5; Yeast lifespan up: -12.2; Measles CPE: 51.4*; sdo1 growth: 0.6; sEH inhibitor: 5.2

What do the screens show for `CCc1cc2c(=O)n(CC)c(SC(C)C(=O)Nc3c(C)n(C)n(-c4ccccc4)c3=O)nc2s1` (stereo not drawn)?
BB579 growth dn: -21.4; sEH act: 4.1; Yeast lifespan up: -2.9; Measles CPE: 1.4; sdo1 growth: 0.24; sEH inhibitor: -2.6

Results for CC(C)c1ccc(NC(=O)N2CCC(c3nc4ccccc4o3)CC2)cc1 ?
BB579 growth dn: -6.2; sEH act: -96.2; Yeast lifespan up: -6.5; Measles CPE: 3.6; sdo1 growth: -0.74; sEH inhibitor: 96.2*

How did c1ccc2c(c1)CC(N1CCCCC1)c1ccccc1N2 (stereo not drawn) do in these assays?
BB579 growth dn: 3.0; Yeast lifespan up: -11.3; Measles CPE: 42.2*; sdo1 growth: 0.67

Results for NC(N)=N/N=C/c1ccccc1 ?
BB579 growth dn: 10.1; sEH act: 9.0; Yeast lifespan up: -10.4; Measles CPE: 24.2; sdo1 growth: 0.5; sEH inhibitor: -13.0

Results for CCOC(=O)C1Cc2ccccc2CN1 (stereo not drawn) ?
BB579 growth dn: -36.7; sEH act: 9.4; Yeast lifespan up: -1.5; Measles CPE: 2.4; sdo1 growth: -0.24; sEH inhibitor: -9.0

Results for Cc1ccc(NC(=O)CCn2nc([N+](=O)[O-])cc2C)nc1 ?
BB579 growth dn: -11.8; Yeast lifespan up: 27.1*; Measles CPE: 5.7; sdo1 growth: 1.45

What do the screens show for `CCOc1ccc(-n2c(C)nnc2SCC(=O)N(CC)CC)cc1`?
BB579 growth dn: -38.2; sEH act: 17.3; Yeast lifespan up: -1.6; Measles CPE: 16.6; sdo1 growth: 0.79; sEH inhibitor: -13.7

How did COc1cccc(C(=O)Nc2cnc(NC(=O)c3ccco3)cc2C)c1 do in these assays?
BB579 growth dn: -20.4; sEH act: -0.8; Yeast lifespan up: -7.4; Measles CPE: 9.0; sdo1 growth: 0.98; sEH inhibitor: 2.1

How did Cn1c(=O)[nH]c(NC2CCCCC2)c([N+](=O)[O-])c1=O do in these assays?
BB579 growth dn: 0.7; Yeast lifespan up: 5.3; Measles CPE: 3.0; sdo1 growth: 1.23

Results for CN(c1ccccc1)S(=O)(=O)c1ccc(NC(=S)NC(=O)c2ccccc2)cc1 ?
BB579 growth dn: -18.2; sEH act: -4.2; Yeast lifespan up: -13.4; Measles CPE: 12.9; sdo1 growth: -1.43; sEH inhibitor: 6.3

Results for C[C@]12CC[C@@H]3c4ccc(O)cc4CC[C@H]3[C@@H]1CC[C@@H]2OC(=O)CCC(=O)O ?
BB579 growth dn: -61.4; Yeast lifespan up: 56.7*; Measles CPE: 50.9; sdo1 growth: -0.89

How did CCOc1ccc(-c2noc(=O)[nH]2)cc1 do in these assays?
BB579 growth dn: -2.3; sEH act: 1.8; Yeast lifespan up: -3.6; Measles CPE: 38.3*; sdo1 growth: 1.15; sEH inhibitor: -3.1

How did CC(=NCCc1ccccc1)C1=C(O)CCC1=O do in these assays?
BB579 growth dn: -17.0; sEH act: 8.8; Yeast lifespan up: -5.5; Measles CPE: 6.7; sdo1 growth: 1.2; sEH inhibitor: -15.2

Results for COC(=O)/C(=C/c1c[nH]c2ccccc12)NC(C)=O ?
BB579 growth dn: -7.1; Yeast lifespan up: -0.7; Measles CPE: 15.9; sdo1 growth: -0.9

Results for O=C1C(=C2SCCCS2)CC/C1=C\c1ccc(F)cc1 ?
BB579 growth dn: -43.9; sEH act: -5.3; Yeast lifespan up: 2.1; Measles CPE: 43.6*; sdo1 growth: 0.35; sEH inhibitor: 10.6

How did CCCCn1c(N)c(N(CCC(C)C)C(=O)COC(=O)c2ccco2)c(=O)[nH]c1=O do in these assays?
BB579 growth dn: -36.0; Yeast lifespan up: -19.9; Measles CPE: 31.1*; sdo1 growth: 1.53

How did CN=C(C)c1c(O)c2ccccc2oc1=O do in these assays?
BB579 growth dn: -7.1; sEH act: -5.9; Yeast lifespan up: 1.8; Measles CPE: 5.3; sdo1 growth: 0.1; sEH inhibitor: 3.2

What do the screens show for `Cc1cccc(NC(=O)CC2SC(=O)N(c3ccccc3)C2=O)c1` (stereo not drawn)?
BB579 growth dn: 50.3*; sEH act: -3.3; Yeast lifespan up: 14.1; Measles CPE: 3.9; sdo1 growth: 0.47; sEH inhibitor: 1.4

Results for Fc1ccc(Nc2nc(Oc3ccccc3F)nc(N3CCCC3)n2)cc1 ?
BB579 growth dn: -15.6; sEH act: 2.8; Yeast lifespan up: -16.3; Measles CPE: 4.5; sdo1 growth: -1.75; sEH inhibitor: -2.3

How did CCOC(=O)C1CCN(C(=O)CS(=O)Cc2nc(-c3ccc(C)cc3)oc2C)CC1 (stereo not drawn) do in these assays?
BB579 growth dn: -18.8; Yeast lifespan up: -4.3; Measles CPE: 46.2*; sdo1 growth: -0.43

How did Cc1cc2nc(N)sc2cc1[N+](=O)[O-] do in these assays?
BB579 growth dn: 23.7; sEH act: 20.2; Yeast lifespan up: -31.1; Measles CPE: 4.5; sdo1 growth: 0.48; sEH inhibitor: -19.6

What do the screens show for `CCOC(=O)C1Cc2c([nH]c3ccccc23)CN1` (stereo not drawn)?
BB579 growth dn: -34.6; sEH act: 6.7; Yeast lifespan up: -16.0; Measles CPE: 41.8*; sdo1 growth: 1.38; sEH inhibitor: -6.5

How did O=C(CCC1CCCC1)c1c(O)c2ccccc2oc1=O do in these assays?
BB579 growth dn: -6.7; sEH act: 2.6; Yeast lifespan up: 32.5*; Measles CPE: 1.1; sdo1 growth: -2.33; sEH inhibitor: -3.5

Results for CCc1cc(C(=O)OC)c(NC(=O)C2CC(=O)NN2Cc2ccccc2)s1 (stereo not drawn) ?
BB579 growth dn: -25.7; sEH act: 2.4; Yeast lifespan up: -15.4; Measles CPE: 23.0*; sdo1 growth: -0.11; sEH inhibitor: -0.4

Results for Cc1ccccc1-c1nnc(SCCOc2ccc3c(C)cc(=O)oc3c2)o1 ?
BB579 growth dn: -26.3; sEH act: 2.3; Yeast lifespan up: -10.8; Measles CPE: 4.8; sdo1 growth: -0.2; sEH inhibitor: 0.9

Results for CC(OC(=O)CCCCCN=C1NS(=O)(=O)c2ccccc21)C(=O)Nc1cc(Cl)cc(Cl)c1 (stereo not drawn) ?
BB579 growth dn: -29.5; Yeast lifespan up: -0.8; Measles CPE: 7.8; sdo1 growth: -0.26

What do the screens show for `CC1C(=O)N(c2ccc(S(=O)(=O)N(C)C)cc2)C1(/C=C/c1ccccc1)C(=O)NC1CCCC1` (stereo not drawn)?
BB579 growth dn: -33.5; Yeast lifespan up: 4.2; Measles CPE: 5.4; sdo1 growth: -1.04

How did C=CC[C@H]1CC(Cc2ccccc2)=C[C@H](CC=C)N1 do in these assays?
BB579 growth dn: -27.3; Yeast lifespan up: 4.3; Measles CPE: 19.1; sdo1 growth: -0.08
